Screens from PubChem.
This is a sample that favours compounds with a hit; in the whole collection about 2.3% have one here.
TRPC4 block = TRPC4 (mouse) channel inhibition | AID 2247 | Q9QUQ5 | HEK293 TRPC4beta/mu-opioid, DAMGO-evoked Fluo4 calcium flux; stronger effect = lower value | B-score at 10 µM | 300,000 tested, 0.39% active;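 active = B-score over 3 SD under the library average, no early fluorescence shift, positive overall ratio signal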
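System: stable TRPC4beta/mu-opioid receptor HEK293 cells; Dosing: single-point compound dosing; Measured by: Fluo4 Ca2+ flux fluorescence; Read-out basis: per-well B score of integrated baseline-normalized Fluo4 ratio.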
TRPC4 PAM = TRPC4 (mouse) allosteric potentiation; B-score at 10 µM; HEK293 TRPC4beta/mu-opioid, DAMGO EC20, Fluo-4 Ca2+ flux; stronger effect = higher value; 310,000 tested, 0.42% active;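 active = B-score of calcium response area above 5 SD of library B-scores, with initial fluorescence ratio within 5 SD of library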;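 also: B-score of integrated fluorescence ratio over time as area under calcium response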
TRPC6 activator = activators of mouse TRPC6 channel; 310,000 tested, 0.13% active; Q61143; HEK293-TRPC6 membrane potential dye fluorescence; stronger effect = higher value; B-score at 10 µM;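 active = B-score of the integrated fluorescence ratio above library mean plus 3 SD, and starting fluorescence ratio within library mean plus 5 SD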;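 also: higher score means more depolarization so channel activation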
TRPC6 inh = mouse TRPC6 channel inhibition; B-score at 10 µM; HEK293-TRPC6, membrane potential dye, ACh-evoked depolarization; stronger effect = lower value; 310,000 tested, 1.1% active;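 active = B-score under library mean minus 3 SD, initial fluorescence not abnormally high, positive integrated signal ratio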;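 also: B-score derived from integrated fluorescence ratio over the kinetic read; more negative B-score means stronger inhibition of depolarization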
TRPC4 act = TRPC4 (mouse) channel activation; Q9QUQ5; HEK293 TRPC4beta/mu-opioid, Fluo4 calcium fluorescence; stronger effect = higher value; B-score at 10 µM; 310,000 tested, 0.49% active; AID 2237;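 active = B-score above 5 SD of library B-scores, and initial fluorescence ratio not above library mean plus 5 SD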;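 also: positive B-score marks a calcium rise read as TRPC4 activation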
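Technique: kinetic Fluo4 calcium fluorescence; Test system: TRPC4beta and mu-opioid receptor HEK293 stable cells; Measure: B-scored integrated calcium fluorescence ratio; Benchmarks: low control buffer alone, high control maximal DAMGO; Schedule: 45 min room-temperature Fluo4 loading, 110 s read.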
TRPC4 sel inh 2 = mouse TRPC4 off-target activity of TRPC6 inhibitors, second screen; shares compounds with TRPC6 inh; HEK293 TRPC4/MOR, membrane potential dye fluorescence; channel activated by saturating DAMGO dose; inhibition, % at 10 µM; 920 tested, 42% active;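 active = compounds whose fluorescence signal differed from control wells by over 3 SD, either direction, in both duplicate plates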
TRPC4 spec = selectivity of TRPC6 inhibitors: effect on mouse TRPC4; AID 2777; 920 tested, 61% active; activity change, negative = inhibition, % at 10 µM; HEK293 TRPC4/mu-opioid, membrane potential fluorescence; shares compounds with TRPC6 inh;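 active = rise or fall in signal beyond 3 SD of buffer-only wells in both replicate plates, either sign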;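 also: integrated kinetic ratio of fluorescence range over baseline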
HEK293 MPD ctr 2-1 = second check of TRPC6 inhibitor effects in parental HEK293 cells. shares compounds with TRPC6 inh. parental HEK293 membrane potential dye fluorescence; maximal acetylcholine challenge after compound addition. signal change vs control, % at 10 µM. 920 tested, 31% active;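 active = membrane potential signal moving either way by over 3 SD of the maximum-effect control, in both duplicate plates, meaning non-specific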
HEK293 MPD ctr-1 = checks TRPC6 inhibitor effects in parental HEK293 cells. shares compounds with TRPC6 inh. parental HEK293 membrane potential dye fluorescence. membrane potential signal change, % at 10 µM. 920 tested, 60% active. AID 2780;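 active = membrane potential signal shifting up or down by more than 3 SD of buffer-only wells, on both duplicate plates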
HEK293 MPD ctr-2 = checks TRPC6 modulator effects in parental HEK293 cells | membrane potential dye fluorescence | 2,400 tested, 51% active | AID 488924 | membrane potential signal change, % at 10 µM | shares compounds with TRPC6 inh;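 active = membrane potential signal moves up or down beyond 5 SD from buffer-only wells, on both duplicate plates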
HEK293 MPD ctr 2-2 = parental HEK293 nonspecific activity of TRPC6 modulators, second screen | shares compounds with TRPC6 inh | membrane potential dye fluorescence; after compound, maximal acetylcholine stimulation | inhibition, % at 10 µM | 2,400 tested, 14% active | AID 488926;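 active = membrane potential signal drops by more than 5 SD from the mean control signal, in both duplicate plates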;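 also: plate controls were acetylcholine ECmax control wells for no effect and buffer only wells for full effect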
TRPC4 ctr mod = mouse TRPC4 off-target activity of TRPC6 modulators | shares compounds with TRPC6 inh | HEK293 TRPC4/mu-opioid, membrane potential fluorescence | percent change from control (negative = decrease, positive = increase), % at 10 µM | 2,400 tested, 69% active;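 active = membrane potential signal moved up or down beyond 5 SD of buffer control wells, in both duplicate plates, actives on both sides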;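 also: plate controls were assay buffer wells for no effect and DAMGO maximal-effect wells for full effect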
TRPC4/MOR inh 2 = second check of whether TRPC6 modulators also affect mouse TRPC4; inhibition, % at 10 µM; shares compounds with TRPC6 inh; 2,400 tested, 55% active; HEK293 TRPC4/mu-opioid, membrane potential dye fluorescence; stimulated with maximal-effect DAMGO;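 active = drop in membrane potential signal beyond 5 SD of the control wells in both duplicate plates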;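 also: TRPC4 counter screen for TRPC6 hits run under conditions tuned for TRPC6 not TRPC4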
TRPC6 inh conf = confirmation of mouse TRPC6 inhibitors. 3,300 tested, 43% active. HEK293-TRPC6, membrane potential dye, ACh-evoked depolarization. shares compounds with TRPC6 inh. inhibition, % at 10 µM;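 active = fluorescence ratio falls more than 5 SD below the full-stimulation control mean, in both duplicate runs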;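 also: integrated fluorescence ratio of peak minus minimum over baseline after agonist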
TRPC6 act confirm = mouse TRPC6 activator confirmation; shares compounds with TRPC6 inh; 2,800 tested, 11% active; activation, % at 10 µM; HEK293-TRPC6 membrane potential dye fluorescence, FDSS; AID 488961;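 active = ratio signal rise beyond 5 SD above unstimulated control wells' mean, seen in both duplicate runs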;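 also: plate controls were buffer EC0 wells for no effect and acetylcholine ECmax response for full effect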
* marks the source's active call; other numbers are inactive results.

What do the screens show for `COc1cc2ccccc2cc1C(=O)Nc1ccc(N2CCN(C)CC2)cc1`?
TRPC4 block: inactive; TRPC4 PAM: inactive; TRPC6 activator: inactive; TRPC6 inh: -5.54*; TRPC4 act: inactive; HEK293 MPD ctr-2: inactive; HEK293 MPD ctr 2-2: inactive; TRPC4 ctr mod: -11.5%*; TRPC4/MOR inh 2: 64.0%*; TRPC6 inh conf: 59.5%*; TRPC6 act confirm: inactive

Results for CN1CCN(c2ccc([N+](=O)[O-])cc2C(=O)c2ccccc2)CC1 ?
TRPC4 block: inactive; TRPC4 PAM: inactive; TRPC6 activator: inactive; TRPC6 inh: inactive; TRPC4 act: inactive

What do the screens show for `Cc1ccc(C)c(NC2CCCCC2NS(=O)(=O)c2ccccc2)c1` (stereo unspecified)?
TRPC4 block: inactive; TRPC4 PAM: inactive; TRPC6 activator: inactive; TRPC6 inh: inactive; TRPC4 act: inactive

How did C=CCn1c(SCC(=O)c2cc(C)n(CC3CCCO3)c2C)nnc1-c1ccccc1 (stereo unspecified) do in these assays?
TRPC4 block: inactive; TRPC4 PAM: inactive; TRPC6 activator: 16*; TRPC6 inh: inactive; TRPC4 act: inactive; HEK293 MPD ctr-2: 110.5%*; HEK293 MPD ctr 2-2: inactive; TRPC4 ctr mod: 26.5%*; TRPC4/MOR inh 2: inactive; TRPC6 act confirm: 82.5%*

How did CCOC(=O)N1CCN(S(=O)(=O)c2ccc(C(=O)Nc3ccc4c(c3)C(=O)NC4=O)cc2)CC1 do in these assays?
TRPC4 block: inactive; TRPC4 PAM: inactive; TRPC6 activator: inactive; TRPC6 inh: inactive; TRPC4 act: inactive

How did COc1ccc([C@H]2[C@H](C(=O)C(C)(C)C)N3N=Cc4ccccc4C3C23C(=O)OC(C)(C)OC3=O)cc1 (stereo partly specified) do in these assays?
TRPC4 block: inactive; TRPC4 PAM: inactive; TRPC6 activator: inactive; TRPC6 inh: -6.03*; TRPC4 act: inactive; HEK293 MPD ctr-2: inactive; HEK293 MPD ctr 2-2: inactive; TRPC4 ctr mod: 9.0%*; TRPC4/MOR inh 2: inactive; TRPC6 inh conf: inactive; TRPC6 act confirm: inactive

What do the screens show for `Cn1c2c(c(=O)n(C)c1=O)C(C(F)(F)F)(C(F)(F)F)N=C(c1ccc(Cl)cc1)N2`?
TRPC4 block: inactive; TRPC4 PAM: inactive; TRPC6 activator: inactive; TRPC6 inh: -7.92*; TRPC4 act: inactive; TRPC4 sel inh 2: 75.5%*; TRPC4 spec: 20.1%*; HEK293 MPD ctr 2-1: inactive; HEK293 MPD ctr-1: 10.6%*; TRPC6 inh conf: 101.5%*; TRPC6 act confirm: inactive
